Data: ChEMBL document CHEMBL1152830, “Synthesis of 2-sulfanyl-6-methyl-1,4-dihydropyrimidines as a new class of antifilarial agents” (Eur J Med Chem, 2008)
Activity calls are given as the source filed them. No cut-off for these calls is given here.

Legend:
[1] = system: Brugia malayi; assay: Embryostatic activity against Brugia malayi sub-periodic strain in Mastomys coucha assessed as sterilized female worms at 25 mg/kg, ip for 5 days; assay type: functional; details: route intraperitoneal
[2] = system: Brugia malayi; assay: Embryostatic activity against transplanted adult worms of Brugia malayi sub-periodic strain in Meriones unguiculatus assessed as sterilized female worms at 12.5 mg/kg, ip for 5 days; assay type: functional; details: route intraperitoneal
Procedure, shortened: (§1)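 Meriones unguiculatus (jirds) carrying transplanted adult B. malayi were dosed i.p. once daily for 5 days, 5 animals per group. Microfilariae in the peritoneal cavity were checked. Live male and female worms and sterilized females were counted. Results are percent relative to untreated controls, given as mean ± SD.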

[3] = system: Brugia malayi; assay: Antifilarial activity against Brugia malayi sub-periodic strain in Mastomys coucha assessed as reduction in worm burden at 25 mg/kg, ip for 5 days relative to control; assay type: functional; set-up: scale not given: the % may be the effect or the level left; details: route intraperitoneal
[4] = system: Brugia malayi; assay: Antifilarial activity against Brugia malayi sub-periodic strain assessed as motility at 200 uM; assay type: functional, organism-based
Procedure, shortened: (§2)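 Adult B. malayi worms kept in vitro with compound, then motility scored. The worms were also moved to fresh drug-free medium at 37 °C for 30 min to judge whether paralysis was irreversible. The vehicle served as control.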

[5] = system: Brugia malayi; assay: Antifilarial activity against Brugia malayi sub-periodic strain assessed as motility at 50 uM; assay type: functional, organism-based; procedure, shortened: as §2
[6] = system: Brugia malayi; assay: Antifilarial activity against Brugia malayi sub-periodic strain assessed as motility at 100 uM; assay type: functional, organism-based; procedure, shortened: as §2
[7] = system: Brugia malayi; assay: Antifilarial activity against Brugia malayi sub-periodic strain at 100 uM by MTT reduction assay; assay type: functional
Procedure, shortened: (§3)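 MTT reduction was measured on adult B. malayi worms after in vitro drug exposure. Each result is percent inhibition of MTT reduction relative to vehicle control, given as mean ± SD.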

[8] = system: Brugia malayi; assay: Antifilarial activity against Brugia malayi sub-periodic strain at 400 uM by MTT reduction assay; assay type: functional, organism-based; procedure, shortened: as §3
[9] = system: Brugia malayi; assay: Antifilarial activity against Brugia malayi sub-periodic strain in Mastomys coucha assessed as microfilarial count at 25 mg/kg, ip for 5 days measured after 8 days; assay type: functional; details: route intraperitoneal
[10] = system: Brugia malayi; assay: Antifilarial activity against Brugia malayi sub-periodic strain assessed as sluggish motility at 400 uM; assay type: functional, organism-based; procedure, shortened: as §2
[11] = system: Brugia malayi; assay: Antifilarial activity against Brugia malayi sub-periodic strain at 200 uM by MTT reduction assay; assay type: functional, organism-based; procedure, shortened: as §3
[12] = system: Brugia malayi; assay: Antifilarial activity against Brugia malayi sub-periodic strain at 50 uM by MTT reduction assay; assay type: functional; procedure, shortened: as §3
[13] = system: Brugia malayi; assay: Antifilarial activity against transplanted adult worms of Brugia malayi sub-periodic strain in Meriones unguiculatus assessed as reduction in worm burden 12.5 mg/kg, ip for 5 days relative to control; assay type: functional, organism-based; set-up: dose 12.5 mg/kg; procedure, shortened: as §1
[14] = system: Brugia malayi; assay: Antifilarial activity against Brugia malayi sub-periodic strain assessed as complete loss of motility at 100 uM; assay type: functional, organism-based; procedure, shortened: as §2
[15] = system: Brugia malayi; assay: Antifilarial activity against Brugia malayi sub-periodic strain assessed as sluggish motility at 25 uM; assay type: functional, organism-based; procedure, shortened: as §2
[16] = system: Brugia malayi; assay: Embryostatic activity against Brugia malayi sub-periodic strain in Mastomys coucha assessed as sterilized female worms at 100 mg/kg, ip for 5 days; assay type: functional; details: route intraperitoneal
[17] = system: Brugia malayi; assay: Antifilarial activity against Brugia malayi sub-periodic strain in Mastomys coucha assessed as reduction in worm burden at 100 mg/kg, ip for 5 days relative to control; assay type: functional; set-up: scale not given: the % may be the effect or the level left; details: route intraperitoneal
[18] = system: Brugia malayi; assay: Antifilarial activity against Brugia malayi sub-periodic strain in Mastomys coucha assessed as microfilarial count at 100 mg/kg, ip for 5 days measured after 8 days; assay type: functional; details: route intraperitoneal
[19] = system: Brugia malayi; assay: Antifilarial activity against Brugia malayi sub-periodic strain assessed as complete loss of motility at 50 uM; assay type: functional, organism-based; procedure, shortened: as §2
[20] = system: Brugia malayi; assay: Antifilarial activity against Brugia malayi sub-periodic strain at 25 uM by MTT reduction assay; assay type: functional; procedure, shortened: as §3
[21] = system: Mastomys coucha; assay: Toxicity against Mastomys coucha assessed as mortality at 50 to 100 mg/kg, ip for 5 days measured after 15 days; assay type: organism-based; set-up: dose 50-100 mg/kg, route intraperitoneal; details: in vivo, 360 h
Procedure, shortened: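 Normal (uninfected) Mastomys coucha received the compound i.p. once daily for 5 days. Animals were watched for mortality and for adverse effects on general and gross health during dosing and for up to 15 days after treatment.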

[22] = system: Brugia malayi; assay: Antifilarial activity against Brugia malayi sub-periodic strain assessed as motility at 25 uM; assay type: functional, organism-based; procedure, shortened: as §2
[23] = system: Brugia malayi; assay: Antifilarial activity against Brugia malayi sub-periodic strain in Mastomys coucha assessed as reduction in worm burden at 50 mg/kg, ip for 5 days relative to control; assay type: functional; set-up: scale not given: the % may be the effect or the level left; details: route intraperitoneal
[24] = system: Brugia malayi; assay: Embryostatic activity against Brugia malayi sub-periodic strain in Mastomys coucha assessed as sterilized female worms at 50 mg/kg, ip for 5 days; assay type: functional; details: route intraperitoneal
[25] = system: Brugia malayi; assay: Antifilarial activity against Brugia malayi sub-periodic strain assessed as complete loss of motility at 25 uM; assay type: functional, organism-based; procedure, shortened: as §2
[26] = system: Brugia malayi; assay: Antifilarial activity against transplanted adult worms of Brugia malayi sub-periodic strain in Meriones unguiculatus assessed as reduction in worm burden 100 mg/kg, ip for 5 days relative to control; assay type: functional; set-up: scale not given: the % may be the effect or the level left; details: route intraperitoneal; procedure, shortened: as §1
[27] = system: Brugia malayi; assay: Embryostatic activity against transplanted adult worms of Brugia malayi sub-periodic strain in Meriones unguiculatus assessed as sterilized female worms at 100 mg/kg, ip for 5 days; assay type: functional; details: route intraperitoneal; procedure, shortened: as §1
[28] = system: Brugia malayi; assay: Antifilarial activity against Brugia malayi sub-periodic strain in Mastomys coucha assessed as microfilarial count at 50 mg/kg, ip for 5 days measured after 8 days; assay type: functional; details: route intraperitoneal

## CCN(CC)C(=O)N1CCN(C)CC1.O=C(O)CC(O)(CC(=O)O)C(=O)O [DIETHYLCARBAMAZINE CITRATE]
[1]
  Activity: 29.7%
[2]
  Activity: 10.53%
[3]
  Activity: 0%
[4]
  Activity: inactive
[5]
  Activity: inactive
[6]
  Activity: inactive
[7]
  inhibition: inactive
[8]
  inhibition: inactive
[9]
  Activity: 20.33
[10]
  Activity: Active
[11]
  inhibition: inactive
[12]
  inhibition: inactive
[13]
  Activity: inactive

## CCCCCSC1=NC(c2ccc(OC)cc2)C(C(=O)OCC)=C(C)N1 (centres undefined)
[6]
  Activity: inactive
[7]
  inhibition at 100 µM: 22.4%

## CCCCCCCCCCCCCCSC1=NC(c2ccc(F)cc2)C(C(=O)OCC)=C(C)N1 (centres undefined)
[5]
  Activity: inactive
[7]
  inhibition: inactive
[14]
  Activity: Active
[12]
  inhibition: inactive

## CCCCCCCCCCCCCCSC1=NC(c2cccc3ccccc23)C(C(=O)OCC)=C(C)N1 (centres undefined)
[7]
  inhibition at 100 µM: 24.3%
[14]
  Activity: Active

## CCCCSC1=NC(c2cccc3ccccc23)C(C(=O)OCC)=C(C)N1 (centres undefined)
[7]
  inhibition at 100 µM: 49%
[14]
  Activity: Active
[15]
  Activity: Active
[16]
  Activity: 25.77%
[17]
  Activity: 0%
[18]
  Activity: 47.33
[12]
  inhibition: inactive
[19]
  Activity: Active
[20]
  inhibition at 25 µM: 30.4%
[21]
  Activity: Non-toxic

## CCCCCSC1=NC(c2cccc3ccccc23)C(C(=O)OCC)=C(C)N1 (centres undefined)
[6]
  Activity: inactive
[7]
  inhibition: inactive

## CCCCCCCCCCCCCCSC1=NC(c2ccc(OC)cc2)C(C(=O)OCC)=C(C)N1 (centres undefined)
[5]
  Activity: inactive
[6]
  Activity: inactive
[7]
  inhibition: inactive
[22]
  Activity: inactive
[12]
  inhibition: inactive
[20]
  inhibition: inactive

## CCCCCSC1=NC(c2ccc(Cl)cc2)C(C(=O)OCC)=C(C)N1 (centres undefined)
[6]
  Activity: inactive
[7]
  inhibition: inactive

## CCCCCSC1=NC(c2cccc([N+](=O)[O-])c2)C(C(=O)OCC)=C(C)N1 (centres undefined)
[6]
  Activity: inactive
[7]
  inhibition at 100 µM: 15.4%

## CCOC(=O)C1=C(C)NC(SCc2ccccc2)=NC1c1cccc2ccccc12 (centres undefined)
[7]
  inhibition at 100 µM: 18.9%
[14]
  Activity: Active

## CCOC(=O)C1=C(C)NC(SCc2ccccc2)=NC1c1cccc([N+](=O)[O-])c1 (centres undefined)
[7]
  inhibition at 100 µM: 43.1%
[14]
  Activity: Active

## CCOC(=O)C1=C(C)NC(SCc2ccccc2)=NC1c1ccc(OC)cc1 (centres undefined)
[7]
  inhibition at 100 µM: 52.1%
[14]
  Activity: Active
[15]
  Activity: Active
[16]
  Activity: 34.58%
[17]
  Activity: 19.66%
[18]
  Activity: 89.7
[12]
  inhibition at 50 µM: 19.3%
[19]
  Activity: Active
[20]
  inhibition: inactive
[21]
  Activity: Non-toxic

## CCCCSC1=NC(c2cccc([N+](=O)[O-])c2)C(C(=O)OCC)=C(C)N1 (centres undefined)
[7]
  inhibition at 100 µM: 25.7%
[14]
  Activity: Active

## CCCCCSC1=NC(c2ccc(F)cc2)C(C(=O)OCC)=C(C)N1 (centres undefined)
[23]
  Activity: 30.8%
[24]
  Activity: 38.1%
[7]
  inhibition at 100 µM: 68.6%
[14]
  Activity: Active
[16]
  Activity: 67.71%
[25]
  Activity: Active
[17]
  Activity: 50%
[26]
  Activity: 46.03%
[18]
  Activity: 142.67
[27]
  Activity: 34.31%
[12]
  inhibition at 50 µM: 68.5%
[19]
  Activity: Active
[20]
  inhibition at 25 µM: 25.8%
[21]
  Activity: Non-toxic
[28]
  Activity: 116.5
